Activity calls are given as the source filed them. No cut-off for these calls is given here.
Assays:
[1] = Cytotoxicity mouse BA/F3 cells assessed as cell growth inhibition after 72 hrs by cell titer-glo assay; assay type: cell-based, BaF3
Summary of the method: (§1)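 Cells seeded at 3000 per well and exposed to serial compound dilutions for 72 h. Viability read by CellTiter-Glo luminescence and normalised to DMSO controls; mean of three independent measurements. BaF3 lines kept IL-3-free in RPMI 1640/10% FBS after retroviral transduction and puromycin selection. GIST lines grown in DMEM/10% FBS.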

[2] = target: T1, Mast/stem cell growth factor receptor Kit (Homo sapiens, UniProt P10721); experiment: Inhibition of TEL-fused cKIT (unknown origin) expressed in mouse BA/F3 cells assessed as cell growth inhibition after 72 hrs by cell titer-glo assay; assay type: cell-based
[3] = test system: Mast/stem cell growth factor receptor Kit (Homo sapiens), P10721 [T670I]; experiment: Inhibition of TEL-fused cKIT T670I mutant (unknown origin) expressed in mouse BA/F3 cells assessed as cell growth inhibition after 72 hrs by cell titer-glo assay; assay type: cell-based; summary of the method: as §1
[4] = test system: Mast/stem cell growth factor receptor Kit (Homo sapiens), P10721 [V559D,T670I]; experiment: Inhibition of TEL-fused cKIT T670I/V559D double mutant (unknown origin) expressed in mouse BA/F3 cells assessed as cell growth inhibition after 72 hrs by cell titer-glo assay; assay type: cell-based; summary of the method: as §1
[5] = target: T1, Mast/stem cell growth factor receptor Kit; experiment: Inhibition of wild type cKIT in human GIST-T1 cells assessed as cell growth inhibition after 72 hrs by cell titer-glo assay; assay type: cell-based
Summary of the method: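 GIST-T1 cells (cKIT wt) grown in DMEM with 10% FBS and 1% penicillin/streptomycin at 37 °C, 5% CO2. Viability read by CellTiter-Glo luminescence and normalized to DMSO controls. GI50 taken from the mean of three independent measurements.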

[6] = test system: Mast/stem cell growth factor receptor Kit (Homo sapiens), P10721 [V654A]; experiment: Inhibition of TEL-fused cKIT V654A mutant (unknown origin) expressed in mouse BA/F3 cells assessed as cell growth inhibition after 72 hrs by cell titer-glo assay; assay type: cell-based; summary of the method: as §1
[7] = test system: Mast/stem cell growth factor receptor Kit (Homo sapiens), P10721 [D816V]; experiment: Inhibition of TEL-fused cKIT D816V mutant (unknown origin) expressed in mouse BA/F3 cells assessed as cell growth inhibition after 72 hrs by cell titer-glo assay; assay type: cell-based; summary of the method: as §1
[8] = test system: Mast/stem cell growth factor receptor Kit (Homo sapiens), P10721 [V559D,V654A]; experiment: Inhibition of TEL-fused cKIT V559D/V654A double mutant (unknown origin) expressed in mouse BA/F3 cells assessed as cell growth inhibition after 72 hrs by cell titer-glo assay; assay type: cell-based; summary of the method: as §1
[9] = species on record: Homo sapiens; experiment: Inhibition of TEL-fused cKIT L567P mutant (unknown origin) expressed in mouse BA/F3 cells assessed as cell growth inhibition after 72 hrs by cell titer-glo assay; assay type: cell-based; summary of the method: as §1
[10] = test system: Mast/stem cell growth factor receptor Kit (Homo sapiens), P10721 [T670I]; details: 1 uM
[11] = test system: Mast/stem cell growth factor receptor Kit (Homo sapiens), P10721 [T670I]; experiment: Inhibition of […] cKIT T670I mutant in human GIST-5R cells assessed as cell growth inhibition after 72 hrs by cell titer-glo assay; assay type: cell-based
[12] = test system: Mast/stem cell growth factor receptor Kit (Homo sapiens), P10721 [T670I]; details: 1 uM; remark: listed apart in the source
[13] = test system: Mast/stem cell growth factor receptor Kit (Homo sapiens), P10721 [T670I]; details: 1 uM; remark: listed apart in the source
[14] = test system: Mast/stem cell growth factor receptor Kit (Homo sapiens), P10721 [T670I]; details: 1 uM; remark: listed apart in the source
[15] = test system: Mast/stem cell growth factor receptor Kit (Homo sapiens), P10721 [N822K]; experiment: Inhibition of TEL-fused cKIT N822K mutant (unknown origin) expressed in mouse BA/F3 cells assessed as cell growth inhibition after 72 hrs by cell titer-glo assay; assay type: cell-based; summary of the method: as §1
[16] = test system: Mast/stem cell growth factor receptor Kit (Homo sapiens), P10721 [T670I]; details: 1 uM; remark: listed apart in the source
[17] = test system: Mast/stem cell growth factor receptor Kit (Homo sapiens), P10721 [T670I]; details: 1 uM; remark: listed apart in the source

Chain of Mast/stem cell growth factor receptor Kit (Homo sapiens), P10721 [T670I] (P10721 whole entry T670I, the tested form may be a part): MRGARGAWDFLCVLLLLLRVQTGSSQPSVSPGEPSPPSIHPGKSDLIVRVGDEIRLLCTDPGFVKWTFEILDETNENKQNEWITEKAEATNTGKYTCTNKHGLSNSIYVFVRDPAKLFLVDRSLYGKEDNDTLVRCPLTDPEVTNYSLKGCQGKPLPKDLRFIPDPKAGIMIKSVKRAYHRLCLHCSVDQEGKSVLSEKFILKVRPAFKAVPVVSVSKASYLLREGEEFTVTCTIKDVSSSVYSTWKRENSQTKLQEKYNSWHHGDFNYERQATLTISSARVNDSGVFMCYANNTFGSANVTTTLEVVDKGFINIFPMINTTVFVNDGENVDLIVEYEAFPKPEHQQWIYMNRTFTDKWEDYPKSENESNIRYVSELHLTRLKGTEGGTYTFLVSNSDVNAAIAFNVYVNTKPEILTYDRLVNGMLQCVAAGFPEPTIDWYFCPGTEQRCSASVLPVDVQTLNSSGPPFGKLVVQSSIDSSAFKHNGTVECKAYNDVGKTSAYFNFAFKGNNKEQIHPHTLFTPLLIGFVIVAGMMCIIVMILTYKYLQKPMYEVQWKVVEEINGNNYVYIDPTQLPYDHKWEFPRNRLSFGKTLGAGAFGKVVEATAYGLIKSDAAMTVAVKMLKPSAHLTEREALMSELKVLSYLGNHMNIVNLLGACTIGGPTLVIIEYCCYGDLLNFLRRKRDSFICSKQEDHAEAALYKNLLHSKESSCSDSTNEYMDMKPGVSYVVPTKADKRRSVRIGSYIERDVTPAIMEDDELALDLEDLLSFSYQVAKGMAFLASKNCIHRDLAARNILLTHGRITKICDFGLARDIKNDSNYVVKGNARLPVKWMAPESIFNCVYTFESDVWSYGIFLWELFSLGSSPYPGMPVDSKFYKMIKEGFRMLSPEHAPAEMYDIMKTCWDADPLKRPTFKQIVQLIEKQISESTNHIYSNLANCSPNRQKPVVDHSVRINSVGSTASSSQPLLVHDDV
T1 sequence (P10721 whole entry, the tested form may be a part): as the sequence (P10721 whole entry T670I, the tested form may be a part) above, with I670T counted along it
Chain of Mast/stem cell growth factor receptor Kit (Homo sapiens), P10721 [V559D,V654A] (P10721 whole entry V559D/V654A, the tested form may be a part): as the sequence (P10721 whole entry T670I, the tested form may be a part) above, with V559D, V654A, I670T counted along it
Chain of Mast/stem cell growth factor receptor Kit (Homo sapiens), P10721 [V654A] (P10721 whole entry V654A, the tested form may be a part): as the sequence (P10721 whole entry T670I, the tested form may be a part) above, with V654A, I670T counted along it
Chain of Mast/stem cell growth factor receptor Kit (Homo sapiens), P10721 [D816V] (P10721 whole entry D816V, the tested form may be a part): as the sequence (P10721 whole entry T670I, the tested form may be a part) above, with I670T, D816V counted along it
Chain of Mast/stem cell growth factor receptor Kit (Homo sapiens), P10721 [N822K] (P10721 whole entry N822K, the tested form may be a part): as the sequence (P10721 whole entry T670I, the tested form may be a part) above, with I670T, N822K counted along it
Chain of Mast/stem cell growth factor receptor Kit (Homo sapiens), P10721 [V559D,T670I] (P10721 whole entry V559D/T670I, the tested form may be a part): as the sequence (P10721 whole entry T670I, the tested form may be a part) above, with V559D counted along it

Compound	GI50 [2]	GI50 [3]	GI50 at 72 h [1]	other results
COc1cc2nccc(Oc3cccc(NC(=O)Nc4ccc(N5CCC(NC(=O)C6CCN(C(=O)C7CC7)CC6)CC5)c(C(F)(F)F)c4)c3)c2cc1OC	130 nM	120 nM	800 nM	–
COc1cc2nccc(Oc3cccc(NC(=O)Nc4ccc(N5CCC(NS(=O)(=O)C6CC6)CC5)c(C(F)(F)F)c4)c3)c2cc1OC	140 nM	63 nM	1900 nM	–
COc1cc2nccc(Oc3cccc(NC(=O)Nc4ccc(N5CCC(NC(C)=O)CC5)c(C(F)(F)F)c4)c3)c2cc1OC	110 nM	46 nM	7100 nM	–
CCCS(=O)(=O)NC1CCN(c2ccc(NC(=O)Nc3cccc(Oc4ccnc5cc(OC)c(OC)cc45)c3)cc2C(F)(F)F)CC1	59 nM	950 nM	4230 nM	–
CCC(=O)NC1CCN(c2ccc(C(=O)Nc3cccc(Oc4ccnc5cc(OC)c(OC)cc45)c3)cc2C(F)(F)F)CC1	400 nM	2700 nM	> 10000 nM	–
COc1cc2nccc(Oc3cccc(NC(=O)Nc4ccc(N5CCC(NC(=O)CCC6CCCCN6C)CC5)c(C(F)(F)F)c4)c3)c2cc1OC (configuration not stated)	190 nM	200 nM	1200 nM	–
COc1cc2nccc(Oc3cccc(NC(=O)Nc4ccc(N5CCC(NC(=O)CN6CCCCC6)CC5)c(C(F)(F)F)c4)c3)c2cc1OC	120 nM	37 nM	480 nM	–
COc1cc2nccc(Oc3cccc(NC(=O)Nc4ccc(N5CCC(NC(=O)CN6CCCC(C)C6)CC5)c(C(F)(F)F)c4)c3)c2cc1OC (configuration not stated)	330 nM	200 nM	870 nM	–
CCC(=O)NC1CCN(c2ccc(NC(=O)Nc3cccc(Oc4ccnc5cc(OC)c(OC)cc45)c3)cc2C(F)(F)F)CC1	120 nM	71 nM	1500 nM	–
COc1cc2nccc(Oc3cccc(NC(=O)Nc4ccc(N5CCC(NC(=O)C6CCN(C)CC6)CC5)c(C(F)(F)F)c4)c3)c2cc1OC	160 nM	81 nM	1700 nM	–
COc1cc2nccc(Oc3cccc(NC(=O)Nc4ccc(N5CCC(NC(=O)C6CCNC(C)C6)CC5)c(C(F)(F)F)c4)c3)c2cc1OC (configuration not stated)	460 nM	650 nM	4000 nM	–
COc1cc2nccc(Oc3cccc(NC(=O)Nc4ccc(N5CCC(CNC(=O)CCC6CCCCN6C)CC5)c(C(F)(F)F)c4)c3)c2cc1OC (configuration not stated)	250 nM	460 nM	4400 nM	–
COc1cc2nccc(Oc3cccc(NC(=O)Nc4ccc(N5CCC(NC(=O)C6CCOCC6)CC5)c(C(F)(F)F)c4)c3)c2cc1OC	87 nM	83 nM	2900 nM	–
CCN1CCC(C(=O)NC2CCN(c3ccc(NC(=O)Nc4cccc(Oc5ccnc6cc(OC)c(OC)cc56)c4)cc3C(F)(F)F)CC2)CC1	39 nM	87 nM	1300 nM	–

More lines, main results first:

GI50 [2]	GI50 [3]	Compound	GI50 at 72 h [1]	other results
34 nM	330 nM	CCS(=O)(=O)NC1CCN(c2ccc(NC(=O)Nc3cccc(Oc4ccnc5cc(OC)c(OC)cc45)c3)cc2C(F)(F)F)CC1	6200 nM	–
> 10000 nM	> 10000 nM	CCC(=O)NC1CCN(c2ccc(NC(=O)Nc3cccc(Oc4ccnc5cc(OC)c(OC)cc45)c3)cc2)CC1	> 10000 nM	–
120 nM	480 nM	COc1cc2nccc(Oc3cccc(NC(=O)Nc4ccc(N5CCC(NC(=O)C(C)N)CC5)c(C(F)(F)F)c4)c3)c2cc1OC (single isomer, unassigned)	3000 nM	–
20 nM	321 nM	COc1cc2nccc(Oc3cccc(NC(=O)Nc4ccc(N5CCC(NC(=O)c6cccnc6)CC5)c(C(F)(F)F)c4)c3)c2cc1OC	7000 nM	–
59 nM	230 nM	COc1cc2nccc(Oc3cccc(NC(=O)Nc4ccc(N5CCC(NC(=O)C6CCN(C(C)=O)CC6)CC5)c(C(F)(F)F)c4)c3)c2cc1OC	3400 nM	–
38 nM	53 nM	COc1cc2nccc(Oc3cccc(NC(=O)Nc4ccc(N5CCC(NC(=O)CN(C)C)CC5)c(C(F)(F)F)c4)c3)c2cc1OC	2900 nM	–
–	5 nM	CCN(CC)CCNC(=O)c1c(C)[nH]c(/C=C2\C(=O)Nc3ccc(F)cc32)c1C [SUNITINIB]	1600 nM	GI50 [4]: 7 nM; GI50 [5]: 5 nM; GI50 [6]: 6 nM; GI50 [7]: 420 nM; GI50 [8]: 6 nM; GI50 [9]: 3 nM
42 nM	59 nM	COc1cc2nccc(Oc3cccc(NC(=O)Nc4ccc(N5CCC(NC(=O)CCN6CCOCC6)CC5)c(C(F)(F)F)c4)c3)c2cc1OC	3600 nM	–
760 nM	760 nM	COc1cc2nccc(Oc3cccc(NC(=O)Nc4ccc(N5CCC(NC(=O)C6=CCCCC6)CC5)c(C(F)(F)F)c4)c3)c2cc1OC	1100 nM	–
280 nM	920 nM	CCC(=O)NC1CCCN(c2ccc(NC(=O)Nc3cccc(Oc4ccnc5cc(OC)c(OC)cc45)c3)cc2C(F)(F)F)C1 (configuration not stated)	1310 nM	–
430 nM	340 nM	COc1cc2nccc(Oc3cccc(NC(=O)Nc4ccc(N5CCC(NC(=O)CC(C)(C)C)CC5)c(C(F)(F)F)c4)c3)c2cc1OC	> 10000 nM	–
340 nM	> 10000 nM	CCC(=O)Nc1ccc(N2CCC(NC(=O)Nc3cccc(Oc4ccnc5cc(OC)c(OC)cc45)c3)CC2)c(C(F)(F)F)c1	> 10000 nM	–
–	9600 nM	Cc1ccc(NC(=O)c2ccc(CN3CCN(C)CC3)cc2)cc1Nc1nccc(-c2cccnc2)n1 [IMATINIB]	> 10000 nM	inhibition [10]: inactive; GI50 [11]: 8300 nM; inhibition [12]: inactive; inhibition [13]: inactive; inhibition [14]: inactive; GI50 [15]: 360 nM; GI50 [6]: 700 nM; GI50 [7]: > 10000 nM; GI50 [8]: 700 nM; GI50 [9]: 10 nM; inhibition [16]: inactive; inhibition [17]: inactive
130 nM	581 nM	COc1cc2nccc(Oc3cccc(NC(=O)Nc4ccc(N5CCC(NC(=O)CN)CC5)c(C(F)(F)F)c4)c3)c2cc1OC	5000 nM	–
> 10000 nM	> 10000 nM	CCC(=O)NC1CCN(c2ccc(NC(=O)C3(C(=O)Nc4cccc(Oc5ccnc6cc(OC)c(OC)cc56)c4)CC3)cc2C(F)(F)F)CC1	> 10000 nM	–
130 nM	170 nM	COc1cc2nccc(Oc3cccc(NC(=O)Nc4ccc(N5CCC(NC(=O)C6CCCN(C(=O)OC(C)(C)C)C6)CC5)c(C(F)(F)F)c4)c3)c2cc1OC (configuration not stated)	510 nM	–
440 nM	260 nM	COc1cc2nccc(Oc3cccc(NC(=O)Nc4ccc(N5CCC(NC(=O)CCN6CCCCC6)CC5)c(C(F)(F)F)c4)c3)c2cc1OC	7600 nM	–
3900 nM	3800 nM	COc1cc2nccc(Oc3cccc(NC(=O)Nc4ccc(N5CCC(NS(C)(=O)=O)CC5)c(C(F)(F)F)c4)c3)c2cc1OC	> 10000 nM	–
